Data from ChEMBL document CHEMBL1130413, “Novel 3'-C/N-substituted 2',3'-beta-D-dideoxynucleosides as potential chemotherapeutic agents. 1. Thymidine derivatives: synthesis, structure, and broad spectrum antiviral properties” (J Med Chem, 1997).
Values after ≈ are worked out from the molar mass of the structure shown.

Key:
[1] = Minimum cytotoxic concentration which causes microscopically detectable alteration of normal cell morphology after 2 days of incubation.; type: functional; conditions: 48 h
Summary of the method: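 Uninfected E6SM cells exposed to compound for 2 days. Minimum concentration giving a microscopically detectable change in normal cell morphology recorded.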

E6SM [2] = test: 50% Minimum inhibitory concentration which is required to reduce cytopathogenicity induced by TK-(B2006) strain of HSV-1 virus on human E6SM cells.; type: functional
Summary of the method: (§1)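 Confluent cell monolayers infected with 100 CCID50 virus and left 1 h for adsorption. Residual virus then removed and compound added at serial dilutions (400, 200, 100 ... µg/mL). Value is the concentration giving 50% reduction of CPE.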

E6SM [3] = test: 50% Minimum inhibitory concentration which is required to reduce cytopathogenicity induced by (F) strain of HSV-1 virus on human E6SM cells.; type: functional; summary of the method: as §1
E6SM [4] = test: 50% Minimum inhibitory concentration which is required to reduce cytopathogenicity induced by (KOS) strain of HSV-1 virus on human E6SM cells.; type: functional; summary of the method: as §1
HEL [5] = test: 50% Minimum inhibitory concentration which is required to reduce cytopathogenicity induced by (KOS) strain of HSV-1 virus on human embryonic HEL cells.; type: functional; summary of the method: as §1
HEL [6] = test: 50% Minimum inhibitory concentration which is required to reduce cytopathogenicity induced by (Mc Intyre) strain of HSV-1 virus on human embryonic HEL cells.; type: functional; summary of the method: as §1
E6SM [7] = test: 50% Minimum inhibitory concentration which is required to reduce cytopathogenicity induced by (196) strain of HSV-2 virus on human E6SM cells.; type: functional; summary of the method: as §1
E6SM [8] = test: 50% Minimum inhibitory concentration which is required to reduce cytopathogenicity induced by (G) strain of HSV-2 virus on human E6SM cells.; type: functional; summary of the method: as §1
E6SM [9] = test: 50% Minimum inhibitory concentration which is required to reduce cytopathogenicity induced by (Mc Intyre) strain of HSV-1 virus on human E6SM cells.; type: functional; summary of the method: as §1
HEL [10] = test: 50% Minimum inhibitory concentration which is required to reduce cytopathogenicity induced by (G) strain of HSV-2 virus on human embryonic HEL cells.; type: functional; summary of the method: as §1
HEL [11] = test: 50% Minimum inhibitory concentration which is required to reduce cytopathogenicity induced by TK-(B2006) strain of HSV-1 virus on human embryonic HEL cells.; type: functional; summary of the method: as §1
HEL [12] = test: 50% Minimum inhibitory concentration which is required to reduce cytopathogenicity induced by (Lyons) strain of HSV-2 virus on human embryonic HEL cells.; type: functional; summary of the method: as §1
E6SM [13] = test: 50% Minimum inhibitory concentration which is required to reduce cytopathogenicity induced by (Lyons) strain of HSV-2 virus on human E6SM cells.; type: functional; summary of the method: as §1
CCRF-CEM [14] = test: 50% effective concentration of compound which is required to protect human CEM cells against HIV-2 induced giant cell formation.; type: functional, cell-based
Summary of the method: (§2)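 CEM cells at 250000–300000 cells/mL infected with HIV-1 (IIIB) or HIV-2 (ROD) at 100 CCID50/mL. Infected cells mixed with serial compound dilutions and incubated 4 days at 37 °C. Syncytium (giant cell) formation then scored. Values averaged over two independent experiments.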

MT4 [15] = test: 50% effective concentration of compound which is required to protect human MT-4 cells against cytopathogenicity of HIV-2.; type: functional, cell-based
MOLT-4 = test: EC50 is the cytotoxic concentration of compound required to reduce Molt4/C8 (human T-lymphocyte) cell viability by 50%.; type: functional, cell-based
Summary of the method: (§3)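 Human CEM or Molt-4 cells seeded at 7.5 × 10^5 cells/mL with varying compound concentrations. Incubated 3 days at 37 °C in humidified CO2. Viable cells counted with a Coulter counter. Value is the concentration reducing viable cell number by 50%.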

MT4 [16] = test: Cytotoxic concentration which is required to reduce human MT-4 cell viability by 50%.; type: functional
HeLa = test: 50% Minimum inhibitory concentration which is required to reduce cytopathogenicity induced by Vesicular Stomatitis virus (VSV) in Hela cells.; type: functional; conditions: Homo sapiens; summary of the method: as §1
HepG2 = test: 50% Effective concentration of compound required for inhibiting intracellular viral replicative intermediate DNA in HBV-transfected 2.2.15 cell line.; type: functional, cell-based; conditions: Homo sapiens
Summary of the method: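 2.2.15 cells (HBV-transfected, Hep-G2-derived) in DMEM with 4% FBS and 0.5 mM glutamine; drug exposure 9 days, medium changed every 3 days. Total intracellular DNA extracted and Southern-blotted with a 32P-labelled full-length HBV probe. Replicative intermediate DNA in treated cells compared with untreated 2.2.15 cells; Hep-G2 as negative control.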

[17] = Selectivity index of HIV-1 and HIV-2 with respect to CEM cells; type: functional, CCRF-CEM
Summary of the method: (§4)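 Selectivity index calculated as average CC50 divided by average EC50. Each average comes from two independent experiments, using HIV-1 (IIIB) and HIV-2 (ROD) in CEM or MT-4 cells.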

MT4 [18] = test: 50% effective concentration of compound which is required to protect human MT-4 cells against cytopathogenicity of HIV-1.; type: functional, cell-based
CCRF-CEM [19] = test: Cytotoxic concentration which is required to reduce human CEM cell viability by 50%.; type: functional; summary of the method: as §3
HEL [20] = test: 50% Minimum inhibitory concentration which is required to reduce cytopathogenicity induced by (OKA) strain of Varicella Zoster virus on human embryonic HEL cells.; type: functional
FM3A [21] = test: EC50 is the cytotoxic concentration of compound required to reduce FM3A/TK- (Thymidine kinase deficient murine mammary carcinoma cells) cell viability by 50%.; type: functional, cell-based; conditions: Mus musculus
Summary of the method: (§5)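 Murine L1210 or FM3A-derived cells seeded at 5 × 10^5 cells/mL with varying compound concentrations. Incubated 2 days at 37 °C in humidified CO2. Viable cells counted with a Coulter counter. Value is the concentration reducing viable cell number by 50%.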

FM3A [22] = test: EC50 is the cytotoxic concentration of compound required to reduce FM3A/TK- HSV-1TK+ cell viability by 50%.; type: functional, cell-based; conditions: Mus musculus; summary of the method: as §5
CCRF-CEM [23] = test: 50% effective concentration of compound which is required to protect human CEM cells against HIV-1 induced giant cell formation.; type: functional, cell-based; summary of the method: as §2
L1210 = test: EC50 is the cytotoxic concentration of compound required to reduce L1210 (murine leukemia cells) cell viability by 50%.; type: functional, cell-based; conditions: Mus musculus; summary of the method: as §5
CEM-TK(-) [24] = test: Cytotoxic concentration which is required to reduce CEM/TK- cell viability by 50%.; type: functional; conditions: Homo sapiens
CEM-TK(-) [25] = test: 50% effective concentration of compound which is required to protect Thymidine kinase deficient human CEM (CEM/TK-) cells against HIV-2.; type: functional, cell-based
FM3A [26] = test: EC50 is the cytotoxic concentration of compound required to reduce FM3A (murine mammary carcinoma cells) cell viability by 50%.; type: functional, cell-based; conditions: Mus musculus; summary of the method: as §5
[27] = Selectivity index of HIV-1 and HIV-2 with respect to MT-4 cells; type: functional, MT4; summary of the method: as §4

Compound	MCC [1] [µg/mL]	MIC (E6SM [2]) [µg/mL]	MIC (E6SM [3]) [µg/mL]	MIC (E6SM [4]) [µg/mL]	MIC (HEL [5]) [µg/mL]	MIC (HEL [6]) [µg/mL]	MIC (E6SM [7]) [µg/mL]	MIC (E6SM [8]) [µg/mL]	MIC (E6SM [9]) [µg/mL]	MIC (HEL [10]) [µg/mL]	MIC (HEL [11]) [µg/mL]	MIC (HEL [12]) [µg/mL]	MIC (E6SM [13]) [µg/mL]	also measured
O=c1[nH]c(=O)n([C@H]2C[C@H](O)[C@@H](CO)O2)cc1/C=C/Br [BRIVUDINE]	> 300	10 (≈ 30 µM)	0.02 (≈ 0.06 µM)	0.007 (≈ 0.021 µM)	0.005 (≈ 0.015 µM)	0.003 (≈ 0.00901 µM)	> 400	90 (≈ 270 µM)	90 (≈ 270 µM)	30 (≈ 90.1 µM)	50 (≈ 150 µM)	5 (≈ 15 µM)	> 400	
Cc1cn(C2C/C(=N\O)C(CO)O2)c(=O)[nH]c1=O (centres undefined)	> 400	> 200	0.5 (≈ 1.96 µM)	0.4 (≈ 1.57 µM)	1.4 (≈ 5.49 µM)	0.85 (≈ 3.33 µM)	11 (≈ 43.1 µM)	0.7 (≈ 2.74 µM)	1.3 (≈ 5.09 µM)	0.5 (≈ 1.96 µM)	> 50	0.31 (≈ 1.21 µM)	1.4 (≈ 5.49 µM)	EC50 (CCRF-CEM [14]): 0.35 µg/mL (≈ 1.37 µM); EC50 (MT4 [15]): 0.03 µg/mL (≈ 0.118 µM); EC50 (MOLT-4): 1.2 µg/mL (≈ 4.7 µM); CC50 (MT4 [16]): 1.6 µg/mL (≈ 6.27 µM); MIC (HeLa): 135 µg/mL (≈ 529 µM); EC50 (HepG2): 0.25 µg/mL (≈ 0.98 µM); Selectivity index [17]: 28; EC50 (MT4 [18]): 0.025 µg/mL (≈ 0.098 µM); CC50 (CCRF-CEM [19]): 9.9 µg/mL (≈ 38.8 µM); MIC (HEL [20]): 20 µg/mL (≈ 78.4 µM); EC50 (FM3A [21]): > 200 µg/mL; EC50 (FM3A [22]): > 200 µg/mL; EC50 (CCRF-CEM [23]): 0.4 µg/mL (≈ 1.57 µM); EC50 (L1210): 1.1 µg/mL (≈ 4.31 µM); CC50 (CEM-TK(-) [24]): > 100 µg/mL; EC50 (CEM-TK(-) [25]): 20 µg/mL (≈ 78.4 µM); EC50 (FM3A [26]): > 200 µg/mL; Selectivity index [27]: 88
